Experimental data: PMC2810129 (Journal of medicinal chemistry, 2009)
pIC50: −log10 of the molar value. Like-named read-outs stand apart in the source and are kept apart here.

How the values were obtained:
PfKASIII [1] = biological target: T1, PfKASIII (Plasmodium falciparum, UniProt O77078); assay: PfKASIII inhibitor screen; assay type: biochemical
P. falciparum parasites = assay: In vitro malaria growth inhibition assay, strain not specified or both strains; assay type: cell-based, Plasmodium falciparum; conditions: drug resistant and sensitive parasites
How it was run: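 P. falciparum D6 (chloroquine-sensitive, Sierra Leone I) and W2 (chloroquine-resistant, Indochina I) clones were cultured under 90% N2/5% O2/5% CO2 with 10% human serum and 6% haematocrit A+ red cells. Cultures at 3% parasitaemia with ≥70% rings were put on predosed plates for 24 h. [3H]-hypoxanthine was then added for 18 h, and cells were harvested and counted. IC50 was taken from a four-parameter nonlinear regression.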

[2] = test system: J774 murine monocyte-like macrophage line (subclone G8); assay: Toxicity assay; assay type: cell-based
bacterial KAS enzymes = conditions: cited from earlier work
PfKASIII [3] = biological target: T1, PfKASIII; conditions: read-out: PfKASIII IC50; cited from earlier work

Structure (SMILES)	PfKASIII inhibition (in words) (PfKASIII [1])	toxicity against the mammalian cell line (in words) [2]	further results
C/C=C/CCCCCCCC(=O)NS(=O)(=O)c1ccc(N)cc1 [Compound 2e]	failed to inhibit PfKASIII at the highest concentration tested	–	pIC50 (PfKASIII [1]): < 3.00
CCCCS(=O)(=O)CCOC(=O)c1ccc([N+](=O)[O-])cc1 [Compound 3r]	potent inhibitors of PfKASIII	significant toxicity	antimalarial activity / parasite growth inhibition (in words) (P. falciparum parasites): fail to inhibit parasite growth
Nc1ccc(S(=O)(=O)c2cc(O)c3ccccc3c2O)c(Cl)c1 [Compound 3c]	the most potent compound within the class of sulfonyls	–	–
Cc1ccc(S(=O)(=O)c2cc(O)c3ccccc3c2O)cc1 [Compound 3a]	–	little toxicity	–
C=C/C(C)=C/[C@@]1(C)SC(=O)C(C)=C1O [Thiolactomycin]	–	–	in vivo IC50, bacterial KAS enzymes (bacterial KAS enzymes): 75 µM; pIC50 (PfKASIII [3]): < 3.48
COc1ncnc(NS(=O)(=O)c2ccc(N)cc2)c1OC [Compound 2c]	failed to inhibit PfKASIII at the highest concentration tested	–	antimalarial activity / parasite growth inhibition (in words) (P. falciparum parasites): robust antimalarial activity; pIC50 (PfKASIII [1]): < 3.00
CC(C)c1ccc(S(=O)(=O)c2ccc(C(C)C)cc2)cc1 [Compound 3g]	–	significant toxicity	–
O=S(=O)(Nc1cccc(Cl)c1)c1ccccc1 [Compound 2b]	–	significant toxicity	–
NC1CCC(S(=O)(=O)c2cc(O)c3ccccc3c2O)CC1 (stereo not drawn) [Compound 3b]	–	little toxicity	–
O=[N+]([O-])c1c(Cl)sc(Cl)c1S(=O)(=O)Nc1ccc(C(F)(F)F)cc1 [Compound 2g]	–	–	antimalarial activity / parasite growth inhibition (in words) (P. falciparum parasites): modest activity
Cc1ccc(S/C=C/S(=O)(=O)Cc2ccccc2)cc1 [Compound 3n]	–	significant toxicity	–
c1ccc(SSc2ccccc2)cc1 [Compound 1d]	–	little toxicity	–
